# Measured values of several laboratories.
# Each line is one published result; the experiments were not run side by side.
# Target: Dual specificity mitogen-activated protein kinase kinase 1 (MAP2K1, Homo sapiens, UniProt Q02750)
SMILES,read-out,mode,technique,tested at,endpoint,result
Cn1c(=O)n(-c2ccc(C(C)(C)C#N)cc2)c2c3cc(-c4cnc5ccccc5c4)ccc3ncc21,enzyme activity,inhibitor,,10 µM,remaining activity,116%
CNCc1ccc(-c2cc(-c3nc(-c4ccc(S(=O)(=O)C(C)C)cc4)cnc3N)on2)cc1,enzyme activity,inhibitor,,0.4 µM,inhibition,12%
Cc1cc(NC(=O)c2cccc3cc(-c4cccc5[nH]nc(N)c45)ccc23)ccc1F,enzyme activity,inhibitor,,0.1 µM,activity vs control,102%
CN([C@@H]1CCc2c(CC(=O)O)c3cc(S(C)(=O)=O)ccc3n2C1)S(=O)(=O)c1ccc(F)cc1,cell-free assay,,competition with immobilised ligand,1 µM,remaining binding,98%
CC(C)(C)C(=O)c1sc(NC2CCCCC2)nc1N,enzyme activity,inhibitor,,10 µM,remaining activity,94%
O=C(O)[C@@H]1[C@@H](Cn2nnc3ccccc3c2=O)CC[C@H]1C(=O)c1ccc(OCCC2CCOCC2)cc1,cell-free assay,,competition with immobilised ligand,1 µM,remaining binding,81%
CC(C)c1ccc(NC(=O)c2cccs2)c(-c2nc3ccccc3[nH]c2=O)c1,enzyme activity,inhibitor,,1 µM,activity vs control,112%
Cc1ccc(C(=O)Nc2ccc(CN3CCN(C)CC3)c(C(F)(F)F)c2)cc1C#Cc1cnc2cccnn12,enzyme activity,inhibitor,,23.5 nM,remaining activity,100%
FC(F)(F)Oc1cccc(-c2cnc3ccc(-c4ccncc4)nn23)c1,enzyme activity,inhibitor,radiometric,1 µM,activity vs control,79%
C=CC(=O)Nc1cc(Nc2nccc(Nc3cc(Cl)c(F)cc3C(C)(C)O)n2)c(OC)cc1N1CC[C@@H](N(C)C)C1,enzyme activity,inhibitor,,1 µM,inhibition,21%
C[C@@H]1CN(c2cc(-c3nn(C)c4ccc(OC5(C)CC5)cc34)ncn2)C[C@H](C)O1,cell-free assay,,competition with immobilised ligand,1 µM,remaining binding,74%
Nc1nc(Nc2ccc(S(N)(=O)=O)cc2)nn1C(=O)c1c(F)cccc1F,cell-free assay,,,0.5 µM,remaining signal,93.9%
CN(C)C1CCN(CC#Cc2nn(C3CCCC3)c3nc(NCc4ccccc4)ncc23)C1 (centres unmarked),enzyme activity,inhibitor,FRET,10 µM,inhibition,13%
CCN(CC)Cc1cc(Nc2ccnc3cc(Cl)ccc23)ccc1O,cell-free assay,,competition with immobilised ligand,10 µM,remaining binding,96%
CCOc1cc(-c2nncn2C)ccc1Nc1ncc2cc(C)nc(NCC(C)(C)C)c2n1,enzyme activity,inhibitor,FRET,1 µM,inhibition,16%
CCN(CC)c1ccc(C2=NNC(=O)CC2C)cc1[N+](=O)[O-] (centres unmarked),enzyme activity,inhibitor,,10 µM,remaining activity,126%
CNC(=O)Nc1ccc2c(c1)CC[C@@]21OC(=O)N(CC(=O)N(Cc2ccc(F)cc2)[C@@H](C)C(F)(F)F)C1=O,cell-free assay,,competition with immobilised ligand,1 µM,remaining binding,85%
COc1cc(Nc2cnc(C#N)c(O[C@H](C)CN(C)C)n2)ncc1-c1cnn(C)c1,enzyme activity,inhibitor,radiometric,1 µM,remaining activity,80%
O=C1Nc2ccc(Cl)cc2C1=Cc1cc(Cl)c(O)c(Cl)c1,cell-free assay,,,0.5 µM,remaining signal,96.8%
CN(C(=O)c1ccccc1)c1cc(N(C)c2ccc3c(c2)CCc2ccc(C(=O)NCCN4CCOCC4)cc2C3=O)ccc1F,cell-free assay,,competition with immobilised ligand,1 µM,remaining binding,100%
COc1cc(Cl)c(C(=O)N[C@@H](CN[C@H]2CC[C@@H](N)CC2)Cc2ccc(C#N)cc2)cc1-c1ccc(CN[C@H](C)c2ccc(C)cc2)o1,enzyme activity,inhibitor,,1 µM,remaining activity,98%
CCN(CC)CCNC(=O)c1c(C)[nH]c(/C=C2\C(=O)Nc3ccc(F)cc32)c1C,enzyme activity,inhibitor,,0.3 µM,inhibition,36%
O=C(Nc1cnn(-c2csc(C(=O)NC3COC3)c2)c1)Nc1c(F)cccc1Cl,enzyme activity,inhibitor,,5 µM,remaining activity,107%
Cc1nccc(COC(=O)N2C[C@@H]3[C@@H](CNC(=O)c4ccc5[nH]nnc5c4)[C@@H]3C2)n1,cell-free assay,,competition with immobilised ligand,1 µM,remaining binding,92%
COc1cc2ncnc(Nc3ccc(Oc4ccccc4)cc3C)c2cc1OC,enzyme activity,inhibitor,,1 µM,inhibition,11%
CNC(=O)c1cc(Oc2ccc(NC(=O)Nc3ccc(Cl)c(C(F)(F)F)c3)cc2)ccn1,enzyme activity,inhibitor,,0.3 µM,inhibition,0%
N#CCCc1ccc2c(c1)-c1[nH]c3ccc([N+](=O)[O-])cc3c1CC(=O)N2,cell-free assay,,,0.5 µM,remaining signal,97.1%
Cc1[nH]c(/C=C2\C(=O)Nc3ccc(F)cc32)c(C)c1C(=O)N[C@H]1CCN(C(=O)N(C)C)C1,enzyme activity,inhibitor,,0.1 µM,remaining activity,94%
Cc1ccc(Nc2nccc(N(C)c3ccc4c(C)n(C)nc4c3)n2)cc1S(N)(=O)=O,enzyme activity,inhibitor,,10 µM,inhibition,1%
Cn1cnc(Br)c1C1=CN(c2ncnc3[nH]cnc23)CCS1,enzyme activity,inhibitor,radiometric,2 µM,inhibition,16.9%
CCN(CC)CCNC(=O)c1c(C)[nH]c(/C=C2\C(=O)Nc3ccc(F)cc32)c1C,enzyme activity,inhibitor,,0.1 µM,remaining activity,79%
CNCc1ccccc1-c1csc([C@H](C)Nc2nc(C)nc3cc(OC)c(OC)cc23)c1,cell-free assay,,competition with immobilised ligand,1 µM,remaining binding,100%
CC(C)(C)c1nc(-c2cccc(NS(=O)(=O)c3c(F)cccc3F)c2F)c(-c2ccnc(N)n2)s1,enzyme activity,inhibitor,radiometric,1 µM,remaining activity,94%
CSc1cccnc1N1CCN(Cc2nc3ccccc3[nH]2)CC1,cell-free assay,,competition with immobilised ligand,1 µM,remaining binding,79%
CN(c1ncccc1CNc1nc(Nc2ccc3c(c2)CC(=O)N3)ncc1C(F)(F)F)S(C)(=O)=O,enzyme activity,inhibitor,,1 µM,inhibition,77.1%
